Results: ChEMBL document CHEMBL1133671, “Synthesis and SAR of new 5-phenyl-3-ureido-1,5-benzodiazepines as cholecystokinin-B receptor antagonists” (J Med Chem, 2000)

Legend:
[1] = target: T1, Cholecystokinin receptor type A (Rattus norvegicus, UniProt P30551); test: In vitro inhibition of binding of [3H]pCCK-8 against Cholecystokinin type A receptor of rat pancreatic membranes; type: cell membranes, Membrane
T1 sequence (P30551 whole entry): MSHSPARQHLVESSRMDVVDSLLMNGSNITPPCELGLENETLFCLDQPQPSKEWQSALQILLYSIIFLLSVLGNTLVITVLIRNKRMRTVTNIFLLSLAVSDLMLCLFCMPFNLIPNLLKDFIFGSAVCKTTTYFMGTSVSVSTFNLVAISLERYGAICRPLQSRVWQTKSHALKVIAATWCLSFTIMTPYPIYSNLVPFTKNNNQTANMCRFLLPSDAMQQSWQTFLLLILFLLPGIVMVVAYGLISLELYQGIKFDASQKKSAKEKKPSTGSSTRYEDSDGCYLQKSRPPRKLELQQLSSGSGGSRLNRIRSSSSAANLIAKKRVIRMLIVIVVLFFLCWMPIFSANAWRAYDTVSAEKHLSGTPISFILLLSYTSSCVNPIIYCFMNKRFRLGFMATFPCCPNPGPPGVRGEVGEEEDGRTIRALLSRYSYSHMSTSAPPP
Method in brief: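 Radioligand displacement of [3H]CCK-8S from membranes: rat pancreas for the CCK-A receptor and guinea-pig cerebral cortex for the CCK-B receptor, using slightly modified published methods. Values are means of n experiments.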

[2] = target: T1, Cholecystokinin receptor type A; test: Inhibition by displacing [3H]CCK-8S against Cholecystokinin type A receptor of rat pancreatic membranes
Mus musculus [3] = test: Anxiolytic effect in the mouse black / white box model, when administered intravenously; type: functional; details: iv
Method in brief: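 Naive mice were placed in an activity box with a brightly illuminated section, and the time they spent there was recorded. The effect was assessed over a dose series and reported as an ED50.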

Mus musculus [4] = test: Anxiolytic effect in the mouse black / white box model, when administered orally (po); type: functional
Method in brief: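 Naive mice placed in an activity box with a brightly illuminated section. The read-out was the time the mice remained in the lit section. Dose-related effects were assessed, and an ED50 value was derived.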

Rattus norvegicus [5] = test: Anxiolytic effect in the rat social interaction test against FG 7142, when administered intraperitoneally; type: functional; details: ip
Rattus norvegicus [6] = test: Anxiolytic effect in the rat social interaction test, when administered orally (po); type: functional
Rattus norvegicus [7] = species: Rattus norvegicus; test: pKB determined against pentagastrin-induced acid secretion in isolated rat gastric mucosa; type: functional
Method in brief: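 Isolated rat gastric mucosa used as a gastrin-receptor preparation; acid secretion stimulated with pentagastrin and antagonism expressed as pKB.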

[8] = target: T2, Cholecystokinin receptor type A (Cavia porcellus) (UniProt Q63931); details: Gall bladder
T2 sequence (whole entry): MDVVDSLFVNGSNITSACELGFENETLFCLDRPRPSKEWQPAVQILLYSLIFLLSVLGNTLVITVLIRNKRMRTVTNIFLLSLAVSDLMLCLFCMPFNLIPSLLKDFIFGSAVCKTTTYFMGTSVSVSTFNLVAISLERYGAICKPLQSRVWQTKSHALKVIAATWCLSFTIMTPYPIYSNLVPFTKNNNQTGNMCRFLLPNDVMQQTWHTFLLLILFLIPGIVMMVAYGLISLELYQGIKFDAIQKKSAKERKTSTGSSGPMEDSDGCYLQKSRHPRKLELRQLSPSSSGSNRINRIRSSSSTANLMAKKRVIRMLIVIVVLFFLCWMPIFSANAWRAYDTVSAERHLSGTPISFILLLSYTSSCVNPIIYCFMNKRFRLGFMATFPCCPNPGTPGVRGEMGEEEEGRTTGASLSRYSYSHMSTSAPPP

[9] = target: T2, Cholecystokinin receptor type A (Cavia porcellus)
[10] = target: T3, Gastrin/cholecystokinin type B receptor (Homo sapiens) (UniProt P32239); details: Cavia porcellus
T3 sequence (whole entry): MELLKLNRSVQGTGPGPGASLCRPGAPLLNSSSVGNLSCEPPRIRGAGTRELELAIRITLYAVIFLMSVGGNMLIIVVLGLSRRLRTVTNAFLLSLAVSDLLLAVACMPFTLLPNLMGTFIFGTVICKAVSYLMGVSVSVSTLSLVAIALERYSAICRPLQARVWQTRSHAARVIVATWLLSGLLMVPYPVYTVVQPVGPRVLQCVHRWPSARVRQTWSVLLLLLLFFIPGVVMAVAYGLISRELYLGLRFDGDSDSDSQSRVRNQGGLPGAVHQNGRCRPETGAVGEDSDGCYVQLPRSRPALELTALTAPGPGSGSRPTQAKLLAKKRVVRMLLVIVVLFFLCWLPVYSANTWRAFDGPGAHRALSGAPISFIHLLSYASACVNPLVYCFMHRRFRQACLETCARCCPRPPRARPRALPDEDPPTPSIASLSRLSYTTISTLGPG

Cavia porcellus = species: Cavia porcellus; test: Selectivity factor between CCK-B and CCK-A receptors

| SMILES | Ki [1] [µM] | Ki [2] [µM] | Ratio (Cavia porcellus) | other results |
| --- | --- | --- | --- | --- |
| O=C(Nc1ccccc1)NC1C(=O)N(CC23C[C@H]4C[C@@H](C2)C[C@@H](C3)C4)c2ccccc2N(c2ccccc2)C1=O (single isomer, unassigned; (+)) [listing 1 of 2 here] | 1.62 | 1.48 | – | ED50 (Mus musculus [3]): 0.03 µg/kg; ED50 (Mus musculus [4]): 0.05 µg/kg; ED50 (Rattus norvegicus [5]): 10 µg/kg; ED50 (Rattus norvegicus [6]): 1.6 µg/kg; pKB (Rattus norvegicus [7]): 7.4 |
| O=C(Nc1ccccc1)NC1C(=O)N(CC23C[C@H]4C[C@@H](C2)C[C@@H](C3)C4)c2ccccc2N(c2ccccc2)C1=O (single isomer, unassigned; (+)) [listing 2 of 2 here] | – | – | – | pKB [8]: 5.8; pKB [9]: 5.9; pKB [10]: 8.9 |
| Cc1cccc(NC(=O)N[C@@H]2N=C(c3ccccc3)c3ccccc3N(C)C2=O)c1 [L-365260] | – | 0.000148 | – | – |
| CC(C)CC(C)N1C(=O)C(NC(=O)Nc2ccccc2)C(=O)N(c2ccccc2)c2ccccc21 (racemic) | 0.115 | – | 55 | – |
| CCCCN1C(=O)C(NC(=O)Nc2ccccc2)C(=O)N(c2ccccc2)c2ccccc21 (racemic) | 0.55 | – | 89 | – |
| O=C(Nc1ccccc1)NC1C(=O)N(c2ccccc2)c2ccccc2N(C2CC3CCC2C3)C1=O (racemic) | 0.251 | – | 162 | – |
